Where “and” joins values, the source holds several entries; their conditions need not be identical. Identical values can stand only once. Like-named read-outs stand apart in the source and are kept apart here.
Columns and labels:
[1] = tested on: D2 plus D3 receptors; assay type: binding, Sprague-Dawley rat; settings: rat striatum, n = 30
How it was run: (§1)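 Brains from male rhesus monkey (5 kg, 6 years) and male Sprague-Dawley rats (~500 g, 5 months) were flash frozen, and 20 μm coronal sections were cut. Sections were incubated 30 min with 4 nM tritiated test radioligand or 10 nM [3H]raclopride, ±1 μM S(−)-eticlopride for nonspecific binding. Sections were rinsed five times in ice-cold buffer, then imaged 24 h on a gaseous beta imager and calibrated against tritium standards. Reported as mean ± S.E.M (monkey n = 8, rat n = 30).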

[2] = tested on: D2 plus D3 receptors; assay type: binding, rhesus monkey; settings: n = 8; for B2 apparent receptor binding density: 10 nM radioligand; for B1 apparent receptor binding density: 4 nM radioligand
How it was run: as §1

[3] = tested on: D3 receptors; assay: Fractional receptor occupancy from saturation binding isotherm; settings: rat striatum; for receptors labeled: derived from saturation binding isotherm
How it was run: (§2)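 Computed occupancy fractions for rat striatum D2 or D3 receptors use the mass-action isotherm B/Bmax = L/(L+Kd). L is 4 nM for the tritiated test radioligand and 10 nM for tritiated raclopride. Kd values come from saturation binding to rat D2L/D3 receptors expressed in Sf9 cell membranes. The test radioligand Kd was taken from earlier work.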

[4] = tested on: D3 receptors; assay: Fractional receptor occupancy from saturation binding isotherm; settings: monkey striatum; for receptors labeled: derived from saturation binding isotherm
How it was run: (§3)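 Calculated rather than measured: the fraction of D2 or D3 receptors occupied in monkey striatum comes from B/Bmax = L/(L+Kd). L is 4 nM for the tritiated test radioligand or 10 nM for tritiated raclopride. Kd values are from saturation binding to cloned human D2L/D3 receptors expressed in HEK cells. The test radioligand Kd values were taken from earlier work.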

[5] = biological target: T1, rat rD3 receptors (Rattus norvegicus, UniProt P19020); assay: Saturation; settings: rD3 in Sf9 cells, saturation binding, mean ± S.E.M n = 3
T1 sequence (P19020 whole entry): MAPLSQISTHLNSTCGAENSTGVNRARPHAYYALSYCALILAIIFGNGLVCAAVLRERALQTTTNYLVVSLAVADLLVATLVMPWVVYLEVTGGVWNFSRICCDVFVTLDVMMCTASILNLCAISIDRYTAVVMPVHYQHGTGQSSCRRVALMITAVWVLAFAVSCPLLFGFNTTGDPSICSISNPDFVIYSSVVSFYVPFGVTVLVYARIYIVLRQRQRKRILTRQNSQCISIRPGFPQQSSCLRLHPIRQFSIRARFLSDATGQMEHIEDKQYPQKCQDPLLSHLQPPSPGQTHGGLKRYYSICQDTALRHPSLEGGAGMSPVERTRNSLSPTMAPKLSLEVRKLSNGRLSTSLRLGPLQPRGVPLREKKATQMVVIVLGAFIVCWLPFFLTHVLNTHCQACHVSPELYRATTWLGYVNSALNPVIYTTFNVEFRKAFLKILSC

[6] = biological target: T2, human hD3 receptors (Homo sapiens, UniProt P35462); assay: Saturation; settings: hD3 in HEK cells, saturation binding, mean ± S.E.M n = 3
T2 sequence (P35462 whole entry): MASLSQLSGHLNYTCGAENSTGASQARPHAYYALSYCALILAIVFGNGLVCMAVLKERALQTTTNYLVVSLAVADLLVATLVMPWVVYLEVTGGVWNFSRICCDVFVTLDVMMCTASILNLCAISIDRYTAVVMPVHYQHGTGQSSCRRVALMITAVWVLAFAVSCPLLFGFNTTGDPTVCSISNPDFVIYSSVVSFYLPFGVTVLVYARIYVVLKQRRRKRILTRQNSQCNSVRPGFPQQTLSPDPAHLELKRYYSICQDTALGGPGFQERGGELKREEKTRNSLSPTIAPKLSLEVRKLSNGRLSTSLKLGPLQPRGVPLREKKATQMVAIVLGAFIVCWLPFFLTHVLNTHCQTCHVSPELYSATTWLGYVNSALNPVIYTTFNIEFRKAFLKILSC

[7] = tested on: D2 receptors; assay: Fractional receptor occupancy from saturation binding isotherm; settings: monkey striatum; for receptors labeled: derived from saturation binding isotherm
How it was run: as §3

[8] = tested on: D2 receptors; assay: Fractional receptor occupancy from saturation binding isotherm; settings: rat striatum; for receptors labeled: derived from saturation binding isotherm
How it was run: as §2

[9] = biological target: rat rD2L receptors (Rattus norvegicus, UniProt P61169); settings: rD2L in Sf9 cells, saturation binding, mean ± S.E.M n = 3; ref Xu et al. (2009); cited from earlier work
Chain of rat rD2L receptors (P61169 whole entry): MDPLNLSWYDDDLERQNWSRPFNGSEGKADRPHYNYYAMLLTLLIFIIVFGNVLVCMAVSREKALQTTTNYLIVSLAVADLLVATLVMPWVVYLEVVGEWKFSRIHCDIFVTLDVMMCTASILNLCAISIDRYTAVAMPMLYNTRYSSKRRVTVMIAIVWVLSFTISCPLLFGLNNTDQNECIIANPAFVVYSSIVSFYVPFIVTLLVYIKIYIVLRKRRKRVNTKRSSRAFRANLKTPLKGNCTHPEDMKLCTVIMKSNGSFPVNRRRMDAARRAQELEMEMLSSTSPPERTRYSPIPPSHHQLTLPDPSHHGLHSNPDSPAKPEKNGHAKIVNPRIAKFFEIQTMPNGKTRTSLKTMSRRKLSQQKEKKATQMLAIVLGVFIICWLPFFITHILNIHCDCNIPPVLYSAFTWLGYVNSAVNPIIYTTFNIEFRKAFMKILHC

[10] = biological target: human hD2L receptors (Homo sapiens, UniProt P14416); settings: hD2L in HEK cells, saturation binding, mean ± S.E.M n = 3; ref Xu et al. (2009); cited from earlier work
Chain of human hD2L receptors (P14416 whole entry): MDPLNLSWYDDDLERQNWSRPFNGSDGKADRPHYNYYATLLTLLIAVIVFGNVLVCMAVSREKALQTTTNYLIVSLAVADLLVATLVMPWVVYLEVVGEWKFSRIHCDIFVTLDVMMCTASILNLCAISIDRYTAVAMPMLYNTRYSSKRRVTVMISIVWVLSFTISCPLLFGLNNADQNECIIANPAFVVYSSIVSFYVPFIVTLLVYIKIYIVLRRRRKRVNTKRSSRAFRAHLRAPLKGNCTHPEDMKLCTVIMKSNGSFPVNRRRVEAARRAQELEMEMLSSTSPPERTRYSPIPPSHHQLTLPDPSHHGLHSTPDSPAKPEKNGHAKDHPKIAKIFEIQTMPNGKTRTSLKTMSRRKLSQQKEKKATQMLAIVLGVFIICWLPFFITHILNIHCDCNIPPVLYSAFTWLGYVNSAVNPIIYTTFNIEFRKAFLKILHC

[11] = biological target: T1, rat rD3 receptors; settings: cited from earlier work
[12] = biological target: D3 receptors (Rattus norvegicus, UniProt P19020); assay: Scatchard analysis of autoradiography binding to rat brain sections; parameters: species or system Sprague-Dawley rat
Chain of D3 receptors (Rattus norvegicus, UniProt P19020) (P19020 whole entry): as the sequence (P19020 whole entry) above

[13] = biological target: T2, human hD3 receptors; settings: cited from earlier work
[14] = 10 nM, from Eq. 2 with Kd of Table I
[15] = 4 nM, from Eq. 2 with Kd of Table I

Compound: CCN1CCC[C@H]1CNC(=O)c1c(O)c(Cl)cc(Cl)c1OC (racemic) [[^3H]raclopride, reference compound]
- B2 apparent receptor binding density ([1]; 10 nM radioligand): 145 fmol/mg tissue and 145 ± 4 fmol/mg tissue
- B2 apparent receptor binding density ([2]; rhesus caudate): 318 fmol/mg tissue and 318 ± 17 fmol/mg tissue
- B2 apparent receptor binding density ([2]; rhesus putamen): 345 fmol/mg tissue and 345 ± 23 fmol/mg tissue
- receptors labeled ([3]; 10 nM): 37%
- b2, receptor occupancy fraction [3, 14]: 0.37
- receptors labeled ([4]; 10 nM): 36%
- b2, receptor occupancy fraction [4, 14]: 0.36
- Kd [5]: 17.1 ± 1.7 nM
- Kd [6]: 18 ± 1 nM
- receptors labeled ([7]; 10 nM): 86%
- a2, receptor occupancy fraction [7, 14]: 0.86
- receptors labeled ([8]; 10 nM): 60%
- a2, receptor occupancy fraction [8, 14]: 0.6

Compound: COc1ccccc1N1CCN(CCCCNC(=O)c2ccc(N(C)C)cc2)CC1 [[^3H]WC-10, 4-(dimethylamino)-N-(4-(4-(2-methoxyphenyl)piperazin-1-yl)butyl)benzamide]
- Kd [9]: 158 ± 8.3 nM
- B1 apparent receptor binding density ([1]; 4 nM radioligand): 38 fmol/mg tissue and 38 ± 2 fmol/mg tissue
- Kd [10]: 76 ± 4 nM
- B1 apparent receptor binding density ([2]; rhesus anterior caudate): 125 fmol/mg tissue and 125 ± 3 fmol/mg tissue
- B1 apparent receptor binding density ([2]; rhesus putamen): 141 fmol/mg tissue and 141 ± 4 fmol/mg tissue
- Kd ([11]; rD3 in Sf9 cells, saturation binding, mean ± S.E.M n = 3, ref Xu et al. (2009)): 3.9 nM and 3.94 nM
- D2L/D3 (Kd ratio) ([11]; rat receptors in Sf9 cells, ref Xu et al. (2009)): 40.1
- fold higher affinity to rat Sf9 rD3 than to rat Sf9 rD2L receptors ([11]; ref Xu et al., 2009): 40 fold
- fold lower affinity to rat Sf9 rD3 than to human HEK D3 receptors ([11]; ref Xu et al., 2009): 3 fold
- receptors labeled ([3]; 4 nM): 50%
- b1, receptor occupancy fraction [3, 15]: 0.5
- receptors labeled ([4]; 4 nM): 78%
- b1, receptor occupancy fraction [4, 15]: 0.78
- Kd [12]: 3.4 nM
- receptors labeled ([7]; 4 nM): 5%
- a1, receptor occupancy fraction [7, 15]: 0.05
- receptors labeled ([8]; 4 nM): 2%
- a1, receptor occupancy fraction [8, 15]: 0.02
- Kd ([13]; hD3 in HEK cells, saturation binding, mean ± S.E.M n = 3, ref Xu et al. (2009)): 1.2 nM and 1.16 nM
- D2L/D3 (Kd ratio) ([13]; human receptors in HEK cells, ref Xu et al. (2009)): 65.5
- fold higher affinity to human HEK D3 than to HEK D2L receptors ([13]; ref Xu et al., 2009): 66 fold

From article PMC3583018 (Synapse (New York, N.Y.), 2010)
